Data published in ChEMBL document CHEMBL3272032, “Antifolate studies. Activities of 40 potential antimalarial compounds against sensitive and chlorguanide triazine resistant strains of folate-requiring bacteria and Escherichia coli” (J Med Chem, 1977).
Calls of active or inactive are those of the source. The rule behind the calls is not given here.

How the values were obtained:
[1] = system: Enterococcus faecium; experiment: Fold increase in resistance, ratio of IC50 for chlorguanide triazine-resistant Streptococcus faecium ATCC 8043 to IC50 for sensitive Streptococcus faecium ATCC 8043; assay type: functional
Outline: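 Resistant S. faecium substrain raised by serial transfer in increasing chlorguanide triazine. IC50 (µM, 50% growth inhibition by turbidity) was found for resistant and parent strains in folic acid (0.002 µg/ml) medium. Fold increase taken as IC50 resistant / IC50 sensitive.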

[2] = system: Enterococcus faecium; experiment: Antibacterial activity against chlorguanide triazine-resistant Streptococcus faecium ATCC 8043 assessed as reduction in growth; assay type: functional, organism-based
Outline: (§1)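 Folate-requiring strains grown in medium with folic acid, 0.002 µg/ml for S. faecium and 0.001 µg/ml for L. casei; P. cerevisiae given folinic acid, 0.001 µg/ml. Resistant substrains came from serial transfer in rising chlorguanide triazine, and the most resistant were used. Compounds tested up to 1000 µg/ml, or 100 µg/ml when supply was limited. Growth read as Klett turbidity; IC50 is the µM concentration giving 50% growth inhibition.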

[3] = system: Pediococcus; experiment: Antibacterial activity against chlorguanide triazine-resistant Pediococcus cerevisiae ATCC 808 assessed as reduction in growth in presence of 0.001 ug/ml folinic acid; assay type: functional; outline: as §1
[4] = system: Lacticaseibacillus casei; experiment: Antibacterial activity against chlorguanide triazine-resistant Lactobacillus casei ATCC 7469 assessed as reduction in growth in presence of 0.001 ug/ml folic acid; assay type: functional, organism-based; outline: as §1
[5] = system: Lacticaseibacillus casei; experiment: Antibacterial activity against sensitive Lactobacillus casei ATCC 7469 assessed as reduction; assay type: functional, organism-based; outline: as §1
[6] = system: Pediococcus; experiment: Fold increase in resistance, ratio of IC50 for chlorguanide triazine-resistant Pediococcus cerevisiae ATCC 808 to IC50 for sensitive Pediococcus cerevisiae ATCC 808; assay type: functional
Outline: (§2)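 Resistant substrains were made by serial transfer in rising concentrations of cycloguanil, and the most resistant isolate of each organism was used. Both strains were assayed turbidimetrically under identical conditions. FIR = IC50 of the resistant strain divided by IC50 of the sensitive parent.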

[7] = system: Lacticaseibacillus casei; experiment: Antibacterial activity against chlorguanide triazine-resistant Lactobacillus casei ATCC 7469 assessed as reduction in growth; assay type: functional, organism-based; outline: as §1
[8] = system: Enterococcus faecium; experiment: Antibacterial activity against sensitive Streptococcus faecium ATCC 8043 assessed as reduction in growth; assay type: functional, organism-based; outline: as §1
[9] = system: Enterococcus faecium; experiment: Antibacterial activity against chlorguanide triazine-resistant Streptococcus faecium ATCC 8043 assessed as reduction in growth in presence of 0.002 ug/ml folic acid; assay type: functional, organism-based; outline: as §1
[10] = system: Lacticaseibacillus casei; experiment: Antibacterial activity against sensitive Lactobacillus casei ATCC 7469 assessed as reduction in growth in presence of 0.001 ug/ml folic acid; assay type: functional, organism-based
Outline: (§3)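 Folate-requiring strains in the medium of the earlier assay method. Folic acid was 0.002 μg/ml for S. faecium and 0.001 μg/ml for L. casei. Turbidity read on a Klett-Summerson colorimeter. IC50 is the micromolar concentration reducing growth to 50% of control. Top concentration was 1000 μg/ml, or 100 μg/ml if supply was limited.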

[11] = Antibacterial activity against sensitive Pediococcus cerevisiae ATCC 808 assessed as reduction; assay type: functional
Outline: (§4)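 P. cerevisiae grown with folinic acid at 0.001 μg/ml in the earlier-described medium. Turbidity read on a Klett-Summerson colorimeter. IC50 is the micromolar concentration reducing growth to 50% of control. Top concentration was 1000 μg/ml, or 100 μg/ml when supply was limited.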

[12] = system: Plasmodium berghei; experiment: Antimalarial activity against Plasmodium berghei infected in sc dosed mouse assessed as dose required to survivors for period of 60 days; assay type: functional
Outline: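 Mice infected with a blood-induced P. berghei inoculum were given one subcutaneous dose in peanut oil. Survivors at 60 days counted as cured. The minimum curative dose is the lowest dose that cured any mouse.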

[13] = system: Escherichia coli; experiment: Antibacterial activity against sensitive Escherichia coli ATCC 10536 assessed as reduction in growth in presence of p-aminobenzoic acid; assay type: functional, organism-based
Outline: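 Reversal test. Drug inhibition was challenged with PABA in Sahyun et al. medium plus 0.6% acid-hydrolyzed casein. Growth read as turbidity on a Klett-Summerson colorimeter. Scored as reversal or nonreversal of the drug inhibition.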

[14] = system: Lacticaseibacillus casei; experiment: Fold increase in resistance, ratio of IC50 for chlorguanide triazine-resistant Lactobacillus casei ATCC 7469 to IC50 for sensitive Lactobacillus casei ATCC 7469; assay type: functional; outline: as §2
[15] = Antibacterial activity against chlorguanide triazine-resistant Pediococcus cerevisiae ATCC 808 assessed as reduction in growth; assay type: functional; outline: as §1
[16] = system: Plasmodium berghei; experiment: Antimalarial activity against Plasmodium berghei infected in sc dosed mouse assessed as active dose required to increase of 100% in mean survival time; assay type: functional; details: read-out: MED
Outline: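 Mice received a standard blood-induced P. berghei inoculum and were then treated with one subcutaneous dose of compound suspended in peanut oil. The minimum active dose is the lowest dose that raised mean survival time by 100%.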

[17] = system: Enterococcus faecium; experiment: Antibacterial activity against sensitive Streptococcus faecium ATCC 8043 assessed as reduction in growth in presence of 0.002 ug/ml folic acid; assay type: functional, organism-based; outline: as §3
[18] = system: Escherichia coli; experiment: Antibacterial activity against sensitive Escherichia coli ATCC 10536 assessed as reduction in growth; assay type: functional, organism-based
Outline: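 Growth inhibition in Sahyun et al. medium plus 0.6% acid-hydrolyzed casein. Growth read as turbidity on a Klett-Summerson photoelectric colorimeter. IC50 is the micromolar concentration giving 50% growth inhibition. Top concentration was 1000 μg/ml, or 100 μg/ml when compound was limited.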

[19] = system: Pediococcus; experiment: Antibacterial activity against sensitive Pediococcus cerevisiae ATCC 808 assessed as reduction in growth in presence of 0.001 ug/ml folinic acid; assay type: functional; outline: as §4

Row | SMILES | Ratio IC50 [1] | IC50 [2] | inhibition [3] | inhibition [4] | IC50 [5] | Ratio IC50 [6] | IC50 [7] | IC50 [8] | inhibition [9] | inhibition [10] | IC50 [11] | MCD [12] | inhibition [13] | Ratio IC50 [14] | IC50 [15] | minimal effective dose [16] | inhibition [17] | IC50 [18] | inhibition [19]
1 | Nc1nc(N)c2cc(Oc3cc(Cl)cc(Cl)c3)ccc2n1 | 144 | 1.3 µM | inactive | inactive | 0.25 µM | 11.7 | 0.04 µM | 0.009 µM | inactive | inactive | 0.12 µM | 640 mg/kg | Active | 0.16 | 1.4 µM | 320 mg/kg | inactive | 2 µM | inactive
2 | Nc1ncc(Cc2ccc3c(c2)OCO3)c(N)n1 | 96.8 | 24.2 µM | inactive | inactive | 0.94 µM | 7.3 | 0.25 µM | 0.25 µM | inactive | inactive | 12.3 µM | 640 mg/kg | Active | 0.27 | 90.1 µM | 640 mg/kg | inactive | 45 µM | inactive
3 | Nc1nc(N)c2cc(NCc3ccc(Cl)c(Cl)c3)ccc2n1 | 330 | 2 µM | inactive | inactive | 0.4 µM | 3.5 | 0.03 µM | 0.006 µM | inactive | inactive | 0.2 µM | 80 mg/kg | Active | 0.08 | 0.7 µM | 20 mg/kg | inactive | 33 µM | inactive
4 | C=C[C@H]1CN2CC[C@H]1C[C@H]2[C@H](O)c1ccnc2ccc(OC)cc12 [QUININE] |  | > 2500 µM | Active |  | 980 µM | 1 | 1200 µM | > 2500 µM |  | Active | 780 µM | >640 mg/kg |  | 1 | 850 µM | 640 mg/kg |  | 1300 µM | Active
5 | Clc1ccc(Nc2nc(NCCCN3CCCC3)c3ccccc3n2)cc1Cl | 0.7 | 22 µM | Active |  | 10 µM | 2 | 5.7 µM | 32 µM |  | Active | 3.5 µM |  | Active | 0.6 | 7.9 µM |  | Active | 10 µM | Active
6 | N=C(N)NC(=O)Nc1ccc([N+](=O)[O-])cc1 | 2 | 2500 µM | Active | Active | 157 µM | 2 | 1800 µM | 1300 µM | Active | Active | 83 µM | 640 mg/kg |  | 12 | 197 µM | 640 mg/kg | Active | > 4480 µM | Active
7 | CN1CCCCC1CNc1nc(-c2ccc(Cl)c(Cl)c2)nc(C(Cl)(Cl)Cl)n1 (centres undefined) | 0.97 | 128 µM | Active | Active | 3 µM | 1 | 3.2 µM | 132 µM | Active | Active | 4.9 µM | 320 mg/kg |  | 1.1 | 3.8 µM | 160 mg/kg | Active |  | Active
8 | Cc1nc(C)c(Cl)c(O)c1Cl [CLOPIDOL] | 0.6 | 2200 µM | Active |  | 1700 µM | 1 | 885 µM | 3700 µM | Active | Active | 833 µM | >640 mg/kg |  | 0.52 | 1000 µM | 160 mg/kg | Active | > 5200 µM | Active
9 | CC(CNc1nc(Nc2ccc(Cl)c(Cl)c2)nc(C(Cl)(Cl)Cl)n1)N(C)C (centres undefined) | 1 | 14.6 µM | Active | Active | 5.7 µM | 1 | 4.9 µM | 14.2 µM | Active | Active | 5.9 µM | 160 mg/kg |  | 0.9 | 7.5 µM | 80 mg/kg | Active |  | Active
10 | C/C(=C\C(=N\NC(=N)N)c1ccccc1)c1ccccc1 | 6 | 60 µM | Active | Active | 48 µM | 0.5 | 41 µM | 11 µM |  | Active | 25 µM | >640 mg/kg | Active | 1 | 13 µM | 160 mg/kg | inactive | 51 µM | Active
11 | O=C1C(O)=C(CCCCCCCCC2CCCCC2)C(=O)c2ccccc21 [MENOCTONE] | 1 | 394 µM | Active | Active | 61 µM | 0.6 | 19 µM | 407 µM | Active | Active | 1000 µM | 160 mg/kg |  | 0.3 | 570 µM | 40 mg/kg | Active | > 2700 µM | Active
12 | CC1(C)N=C(N)N=C(N)N1c1ccc(Cl)cc1 [CYCLOGUANIL] | 194000 | 3300 µM | inactive | inactive | 16.3 µM | 26 | 2400 µM | 0.017 µM | inactive | inactive | 35 µM | 40 mg/kg |  | 147 | 900 µM | 20 mg/kg | inactive | > 3470 µM | inactive
